Assay [1] in a line: Inhibition of recombinant human 3-MST expressed in Escherichia coli assessed as inhibition of H2S generation using 3-MP as substrate preincubated with enzyme for 1 hr followed by incubation with substrate for 1 hr by AzMC probe based fluorescence analysis. The procedure, abridged:
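Same 3-MST/3-MP/AzMC assay, 1 h preincubation then 1 h kinetic read, at 3, 10, 30, 100 and 300 μM (final DMSO 0.3%). Run for compounds inhibiting at least 60% at 100 μM. Three experiments in triplicate. IC50 from nonlinear fit of data taken between min 20 and 40 of the 60 min read.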

Assay [2] deals with MC-38. In words: Antiproliferative activity against mouse MC38 cells assessed as inhibition of cell proliferation measured after 48 hrs by IncuCyte live-cell imaging assay. The conditions noted are these: MC-38, 48 h. It counts as functional, cell-based.
Assay [3] relates to CT26. In words: Antiproliferative activity against mouse CT26 cells assessed as inhibition of cell proliferation measured after 48 hrs by IncuCyte live-cell imaging assay. It is filed as functional, cell-based. The conditions noted are these: CT26, 48 h.
Assay [4] relates to CT26. The assay is described as follows: Inhibition of 3-MST in mouse CT26 cells assessed as inhibition of H2S generation at 300 uM incubated for 4 hrs by AzMC probe based fluorescence analysis. It counts as cell-based. The method in brief: (§1)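 Cells seeded at 60,000/well in 8-well chambers and allowed to adhere overnight. Exposed to 300 μM compound for 4 h, then supernatant replaced with 1 mM AzMC in HBSS plus glucose for 1 h. Fluorescence imaged by microscopy; mean pixel intensity expressed as percent of control.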

The next assay has as its system MC38. The assay is described as follows: Inhibition of 3-MST in mouse MC38 cells assessed as inhibition of H2S generation at 300 uM incubated for 4 hrs by AzMC probe based fluorescence analysis. It is filed as cell-based. The procedure, abridged: as §1
For assay [5], the system named is MC-38. The assay is described as follows: Antitumor activity against mouse MC38 cells xenografed in C57BL/6 mouse assessed as reduction in tumor growth at 20 mg/kg, ip administered daily for 2 weeks by caliper analysis. It counts as functional, organism-based.
Another assay relates to Mus musculus. The assay is described as follows: Antitumor activity against mouse MC38 cells xenografed in C57BL/6 mouse assessed as euthanasia rate at 20 mg/kg, ip administered daily for 2 weeks and measured on day 32 (reference value: 75%). It is filed as functional, MC-38. The conditions noted are these: time 32 day.
Assay [6] concerns MC-38. In words: Antiproliferative activity against mouse MC38 cells assessed as inhibition of cell proliferation measured after 24 hrs by MTT assay. It is filed as functional, cell-based. The conditions noted are these: MC-38, 24 h.
For assay [7], the system named is CT26. In words: Antiproliferative activity against mouse CT26 cells assessed as inhibition of cell proliferation measured after 24 hrs by MTT assay. To be noted: CT26, 24 h. It counts as functional, cell-based.
For a further assay, the species on record is Homo sapiens. The assay is described as follows: Inhibition of recombinant human 3-MST expressed in Escherichia coli assessed as inhibition of H2S generation using 3-MP as substrate at 100 uM preincubated with enzyme for 1 hr followed by incubation with substrate for 1 hr by AzMC probe based fluorescence analysis. The conditions noted are these: time 2.0 hrs. The procedure, abridged:
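Human recombinant 3-MST, 3 μg/well, in 50 mM Tris-HCl pH 8 preincubated 1 h at 37 °C with compound at 100 μM (from 100 mM DMSO stock). Then 2 mM 3-MP (no extra sulfur acceptor) and 10 μM AzMC added. Fluorescence read kinetically 1 h at 37 °C, ex 365/em 450 nm. Percent inhibition, mean of three replicates.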

The source made the active and inactive calls. The rule behind the calls is not given here.

For `Cc1cc(=O)[nH]c(SCC(=O)c2cccc3ccccc23)n1`, the half-inhibitory concentration (IC50) turned out to be 15.6 µM in assay [1]; 101 µM with MC-38 [2]; 207 µM in the assay with CT26 [3]; 221 µM in the assay on MC-38 [6]; 243 µM in the assay on CT26 [7]. The inhibition entry with CT26 [4] and with MC38 was “Active” each time. For the same compound, the outcome in the assay on MC-38 [5] was inactive. Moreover, in the assay with Mus musculus, the Activity worked out at 67%. For the same compound, the inhibition in the assay filed under Homo sapiens is 68%.

Values taken from ChEMBL document CHEMBL5033990, “Novel Aryl-Substituted Pyrimidones as Inhibitors of 3-Mercaptopyruvate Sulfurtransferase with Antiproliferative Efficacy in Colon Cancer” (J Med Chem, 2021).
